Assay outcomes (PubChem)
Arbovirus inh: antivirals against arbovirus infection; arbovirus infection cell-based antiviral screen; inhibition, % at 10 µM; 200,000 compounds, 0.37% hits; AID 1251; in the data active = inhibition above about 30%
Rad51 HR inh: Rad51 (human) homologous recombination inhibition; AID 1385; 200,000 compounds, 0.085% hits; hRad51 DNA strand exchange, fluorescence dequenching; Q06609; inhibition, % at 10 µM;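 active = inhibition above 40% at the single screening dose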;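 note: 0% = DMSO control wells and 100% = blanks with heterologous ssDNA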
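Test system: preformed human Rad51 ssDNA filaments; also added: Donor/quencher-labelled 47-bp dsDNA substrate; doses: 10 µM final, single point; times: 37 °C 15-min filament assembly, 30-min compound preincubation, 15-min exchange; detection: FRET fluorescence dequenching, excitation 485 nm, emission 520 nm; read-out basis: Fluorescence-based percent inhibition, control- and blank-normalised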
PKD1 inh: blocks activity of human protein kinase D1. Q15139. PKD1 kinase fluorescence polarization assay. inhibition, % (concentration not given with the values). 200,000 compounds, 0.056% hits. AID 797
Wee1 degr inh: inhibitors of human Wee1 degradation; HeLa Luc-Wee1K328M stability, luciferase luminescence; 100% = proteasome inhibitor MG132 effect; 220,000 compounds, 1.2% hits; P30291; reporter increase, % at 5 µM; AID 1321;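 active = activation above the mean of all tested compounds plus 3 SD, set per screening run, cut at about 8.8% in these data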;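 note: cells exposed to compound for 20 h before luminescence read; 0% = DMSO alone and 100% = MG132 at 30 µM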
Target sequence (P30291 whole entry K328M): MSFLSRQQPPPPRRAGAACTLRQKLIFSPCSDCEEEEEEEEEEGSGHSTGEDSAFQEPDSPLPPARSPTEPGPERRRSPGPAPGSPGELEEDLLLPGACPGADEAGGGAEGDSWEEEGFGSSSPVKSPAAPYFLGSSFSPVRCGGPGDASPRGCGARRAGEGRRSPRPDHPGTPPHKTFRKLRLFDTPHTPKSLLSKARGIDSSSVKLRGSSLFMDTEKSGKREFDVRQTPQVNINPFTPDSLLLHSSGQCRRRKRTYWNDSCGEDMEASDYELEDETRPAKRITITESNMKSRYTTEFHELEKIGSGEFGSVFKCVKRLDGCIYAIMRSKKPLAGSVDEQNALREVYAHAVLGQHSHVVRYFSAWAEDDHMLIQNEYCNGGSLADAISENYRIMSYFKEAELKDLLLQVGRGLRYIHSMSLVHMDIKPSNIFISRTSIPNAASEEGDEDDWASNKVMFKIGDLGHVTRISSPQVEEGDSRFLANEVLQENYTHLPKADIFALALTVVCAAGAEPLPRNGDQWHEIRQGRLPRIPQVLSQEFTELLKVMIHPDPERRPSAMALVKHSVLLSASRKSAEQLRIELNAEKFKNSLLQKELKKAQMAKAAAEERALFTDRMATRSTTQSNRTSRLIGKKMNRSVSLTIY
CHOP inhibitor: blocks CHOP induction under ER stress; inhibition, % at 10 µM; 220,000 compounds, 3.8% hits; CHO-K1 CHOP-promoter luciferase, tunicamycin-induced, 15-18 h;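 active = compounds that reduced the stress-induced luciferase reporter signal by more than about 70% of percent inhibition, limit read from the data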;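 note: 0% = tunicamycin plus vehicle and 100% = wells without tunicamycin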
Lmaj promast: Leishmania major promastigote growth inhibition | Leishmania major promastigotes, resazurin fluorescence viability | inhibition, % at 10 µM | 200,000 compounds, 9% hits | AID 1063;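 note: promastigotes grown with compound for 44 hours at 28 °C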
Numbers without * were called inactive; nt = no result shown. Most compounds without a hit are left out; they make up all but 12% or so of the library. Cut-off read from the data, not from the text of the source, unless noted: active = inhibition above about 50%; inactive = the rest.

SMILES	Arbovirus inh	Rad51 HR inh	PKD1 inh	Wee1 degr inh	CHOP inhibitor	Lmaj promast
Cc1ccc2nc3c(c(C(=O)OCC(=O)NC4CCS(=O)(=O)C4)c2c1)CCCC3 (stereo unspecified)	-2	2	-9	2	13	4
O=C(CC1NCCc2ccccc21)Nc1ccc(Oc2ccccc2)cc1 (stereo unspecified)	-27	-1	-1	-1	50	99*
Cc1nn(CC(=O)OCCOc2ccc(Br)cc2)c(C)c1[N+](=O)[O-]	61*	0	-2	-2	11	-6
COc1cccc(OC)c1CN1CCCC(C(=O)c2ccccc2SC)C1 (stereo unspecified)	4	4	2	1	16	65*
O=S(=O)(c1ccc2ccccc2c1)N1CCN(C(=S)Nc2ccc(F)cc2)CC1	10	7	-3	-1	17	2
CC(=O)Nc1ccc(NC(=O)COC(=O)C2(c3ccc(Cl)cc3)CCCC2)cc1	5	11	-7	1	32	74*
NS(=O)(=O)c1ccc(CCn2c(=S)[nH]c3ccc(F)cc3c2=O)cc1	-2	-7	2	-2	0	76*
O=C(N/N=C/c1cc(Cl)ccc1O)C(=O)Nc1ccccc1OC(F)(F)C(F)F	-22	nt	-8	-2	78*	99*
CCN1CCN(S(=O)(=O)c2ccc(OC)c(Br)c2)CC1	5	10	-15	0	35	84*
CC1(CC(=O)N/N=C/c2cc([N+](=O)[O-])c(O)cc2O)OCCO1	27	-3	1	-2	27	-3
Cc1nc(SCC(=O)O)c(C#N)c2c1CCCC2	nt	-6	nt	1	-7	nt
COC(=O)C1=CN(C(C)C)C=C(C(=O)OC)C1c1cc(Br)c(OC)c(OC)c1	-9	4	0	0	0	100*
Cc1ccccc1-c1nc2sc3c(c2c(=O)o1)CCC3	9	-2	-10	-1	1	5
O=C1NC(=Nc2ccccc2)S/C1=C\C=C\c1ccco1	15	-27	-3	0	87*	5
CC(C)(C)C1CCc2c(sc(NC(=O)C3CC=CCC3C(=O)O)c2C#N)C1 (stereo unspecified)	36*	0	-3	1	55	-6
COc1ccc(Nc2cc(C)c3ccccc3n2)cc1	7	10	-7	2	-3	83*
Cc1cnc(C(=O)OCC(=O)NC(C)CCc2ccccc2)cn1 (stereo unspecified)	2	0	3	-2	11	-7
COc1ccc(-c2nc[nH]c2[N+](=O)[O-])cc1	-4	11	-8	-2	24	-3
O=C(N/N=C/c1ccc([N+](=O)[O-])o1)c1cn(-c2ccccc2)nc1-c1ccc(Cl)cc1	0	-3	2	1	-61	76*
O=C(Nc1ccc(NC(=O)c2cccs2)cc1Cl)c1ccco1	-10	13	-2	6	-45	13
NNC(=O)c1cc2c(s1)CCCCCC2	-23	4	-7	2	16	1
Clc1nc(Cl)nc(-c2cn(-c3ccccc3)c3ccccc23)n1	nt	8	nt	1	2	nt
O=C(NCCc1ccc(Cl)cc1)C1CCN(c2ncccn2)CC1	-3	-11	-2	-2	9	-6
Cc1c(C(=O)NCC2COc3ccccc3O2)oc2ccc(S(=O)(=O)N(C)C3CCCCC3)cc12 (stereo unspecified)	2	-4	-6	-1	1	53*
CC(C)NCC(O)COc1ccc(Br)cc1 (stereo unspecified)	6	2	-2	-2	16	3
SMILES	Arbovirus inh	Rad51 HR inh	PKD1 inh	Wee1 degr inh	CHOP inhibitor	Lmaj promast
Cc1ccc(C)c(S(=O)(=O)N2CCN(Cc3ccc(O)c4ncccc34)CC2)c1	-24	2	2	9.3*	76*	100*
Cc1[nH]c2ccccc2c1/C=N/NC(=S)NC(C)C	-15	-27	0	-2	-23	31
CCOC(=O)c1ccc2c(c1)n(CC)c(/C=C/N(C)c1ccccc1)[n+]2CC	-20	2	-8	3	13	100*
Cc1ccc(OCC(=O)c2ccc(Cl)s2)c([N+](=O)[O-])n1	-3	-5	-5	-2	-50	-6
CCOc1ncccc1C(=O)OCC(=O)Nc1ccc(C(N)=O)cc1	nt	-15	nt	0	10	nt
CCn1c2c(c3cc(Br)ccc31)CCC/C2=N\O	-25	-3	-4	-2	90*	19
Cc1nn(Cc2ccccc2)c(C)c1NC(=O)c1noc2c1CCc1ccccc1-2	5	11	-12	0	86*	3
COc1ccc(CNC(=O)C(c2ccc(C)o2)N(Cc2cccs2)C(=O)Cc2cccs2)cc1 (stereo unspecified)	-10	-6	-7	1	5	87*
CC(C)(C)NC(=O)c1cccc(NC(=O)c2ccc(NC(=O)c3ccco3)cc2)c1	9	-4	-14	1	7	5
COc1ccccc1N(C1=NCCCS1)S(=O)(=O)c1ccc(C(C)(C)C)cc1	1	nt	6	1	9	20
COc1ccc(CN=Cc2[nH]c3ccc(Br)c(Cl)c3c2O)cc1	-7	nt	-5	-4	43	99*
Cc1cc(NC2CCCCC2)nc(-c2ccccc2O)n1	-1	11	-7	-1	87*	2
C=CCN(CC=C)CCOc1ccccc1F	0	nt	-2	0	19	31
O=C(Nc1nccs1)c1ccc(-c2cccc([N+](=O)[O-])c2)o1	-6	6	-9	-1	-7	11
C=CCNCCOc1c(C)cc(C)cc1Cl	-1	nt	-5	1	12	-2
Clc1c(-c2ccccc2)nnn1-c1ccccc1	-2	nt	2	0	2	-9
NC(=O)c1cc2cc(Cl)ccc2o/c1=N/NC(=O)c1cccs1	nt	19	nt	-1	-19	nt
Cc1ccc(N2C(=O)[C@@H]3C(C(=O)CCN4C(=O)c5ccccc5C4=O)=NN[C@@H]3C2=O)cc1	4	2	-2	-5	12	-6
CCOC(=O)N1CCN(CC(O)COc2ccc(OC)cc2C(C)(C)C)CC1 (stereo unspecified)	6	nt	4	-2	26	59*
CC(C)Oc1ccc(CC2CCC(=O)N(C)C2=O)cc1 (stereo unspecified)	4	nt	-4	2	-16	33
Cc1cc([N+](=O)[O-])nn1CCCC(=O)Nc1sc2c(c1C(N)=O)CCC(C)C2 (stereo unspecified)	-10	1	-7	0	28	69*
Cc1ccc(NS(=O)(=O)c2cc(NC(=O)c3ccc4c(c3)NC(=O)CS4)ccc2C)c(C)c1	-12	-5	1	2	24	64*
Cc1ccc(C(=O)CCC(=O)Nc2cccc(C(F)(F)F)c2)cc1C	nt	-2	1	1	nt	0
